Key:
[1] = Growth inhibition of human U87MG cells assessed as cell viability after 72 hrs by MTT assay; assay type: functional, cell-based, U-87MG ATCC; settings: U-87 MG
Outline: (§1)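 Cells were grown in DMEM or RPMI with 10% FBS and 1% penicillin/streptomycin at 37 °C, 5% CO2. They were seeded at 2000–3000 cells, rested 24 h, then exposed to a range of concentrations for 72 h. MTT (5 mg/mL stock) was added for 2–4 h at 37 °C and formazan dissolved in DMSO. A570 was read and IC50 calculated; triplicate wells, three separate experiments.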

[2] = Growth inhibition of human PC3 cells assessed as cell viability after 72 hrs by MTT assay; assay type: functional, cell-based; settings: PC-3, 72 h; outline: as §1
[3] = Growth inhibition of human HCT116 cells assessed as cell viability after 72 hrs by MTT assay; assay type: functional, cell-based; settings: HCT-116, 72 h; outline: as §1

Structure (SMILES)	IC50 [1] [µM]	IC50 [2] [µM]	IC50 [3] [µM]
O=c1oc2ccc(-c3ccccc3)cc2c2c1[nH]c(=O)n2-c1ccccc1	> 40	> 40	–
CC(C)(C#N)c1ccc(-n2c(=O)[nH]c3c(=O)oc4ccc(-c5cccnc5)cc4c32)cc1	25.6	38.2	–
N#CCc1ccc(-n2c(=O)[nH]c3c(=O)oc4ccc(-c5ccc(O)cc5)cc4c32)cc1	29.6	30.6	30.1
O=c1oc2ccc(-c3ccncc3)cc2c2c1[nH]c(=O)n2-c1ccccc1	38.7	–	–
Nc1cccc(-c2ccc3oc(=O)c4[nH]c(=O)n(-c5ccccc5)c4c3c2)c1	> 40	> 40	–
O=c1oc2ccc(-c3cnc4ccccc4c3)cc2c2c1[nH]c(=O)n2-c1ccccc1	35.6	34	31.5
CC(C)(C#N)c1ccc(-n2c(=O)[nH]c3c(=O)oc4ccc(-c5ccncc5)cc4c32)cc1	28.6	29	–
COc1ccc(-n2c(=O)[nH]c3c(=O)oc4ccc(-c5cnc6ccccc6c5)cc4c32)cc1	> 40	> 40	> 40
Cc1ccccc1-c1ccc2oc(=O)c3[nH]c(=O)n(-c4ccc(CC#N)cc4)c3c2c1	> 40	> 40	> 40
Cc1ccccc1-n1c(=O)[nH]c2c(=O)oc3ccc(-c4cnc5ccccc5c4)cc3c21	> 40	> 40	> 40
N#CCc1ccc(-n2c(=O)[nH]c3c(=O)oc4ccc(-c5cccnc5)cc4c32)cc1	> 40	> 40	29.4
Cc1ccccc1-c1ccc2oc(=O)c3[nH]c(=O)n(-c4ccccc4)c3c2c1	> 40	–	–
O=c1oc2ccc(-c3cccc(NS(=O)(=O)c4ccc(F)cc4)c3)cc2c2c1[nH]c(=O)n2-c1ccccc1	> 40	> 40	> 40
